Values joined by “and” are separate entries in the source; they are usually repeats but may differ in a detail not shown here. Equal values may be shown once.
Assays:
[1] = Effective concentration against HIV-I RTMDR1 in MT-4 cells; type: functional, cell-based, human immunodeficiency virus type i; settings: mt4
Summary of the method: (§1)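 MT4 cells (6 × 10⁵ cells/mL) were infected with diluted HIV-1 RTMDR1/MT2 stock (RT mutations L74V, M41L, V106A, T215Y) at MOI 0.001 TCID₅₀/cell. Compounds were added at various concentrations in RPMI 1640 with 10% FBS, then incubated at 37 °C in humidified CO₂. Medium containing compound was replenished on day 2. p24 in day-4 supernatants was measured by ELISA.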

[2] = system: Human immunodeficiency virus 1; assay: Effective concentration against HIV IIIB replication in H9 lymphocytes
[3] = Therapeutic index was determined; settings: for selectivity ratio: read-out: TI
[4] = system: Human immunodeficiency virus 3; assay: Inhibitory concentration against HIV IIIB replication in H9 lymphocytes; type: functional, organism-based, human immunodeficiency virus type IIIB; settings: Human immunodeficiency virus 1
[5] = Inhibitory concentration against HIV-I RTMDR1 in MT-4 cells; type: functional, cell-based, Human immunodeficiency virus 1; settings: mt4
[6] = Effective concentration against HIV-I RTMDR1 in MT-4 cells; NS=No suppression at 10 ug/ml; type: functional, cell-based, human immunodeficiency virus type i; settings: mt4; summary of the method: as §1

Compound | EC50 [1] | EC50 [2] | IC50 [4] | IC50 [5] | EC50 [6] | TI [3] | selectivity ratio [3]
CC(=O)O[C@@H]1[C@H](OC(=O)C23CCC(C)(C(=O)O2)C3(C)C)c2c(ccc3c(=O)cc(C)oc23)OC1(C)C (some centres not stated) | 2.2 µM | 2.29 µM | > 50 µM | > 40.2 µM |  | 18.2 | 21.9
Cc1cc(=O)c2ccc3c(c2o1)[C@@H](OC(=O)C12CCC(C)(C(=O)O1)C2(C)C)[C@@H](OC(=O)C(C)C)C(C)(C)O3 (some centres not stated) | 0.3 µM | 0.88 µM | 40.7 µM | 17.1 µM |  | 56.3 | 46
CC(C)c1cc(=O)c2ccc3c(c2o1)[C@@H](OC(=O)C12CCC(C)(C(=O)O1)C2(C)C)[C@@H](OC(=O)C12CCC(C)(C(=O)O1)C2(C)C)C(C)(C)O3 (some centres not stated) | 0.14 µM | 0.07 µM | 33.4 µM | > 15 µM |  | 483 | > 111
CC(C)C(=O)O[C@@H]1[C@H](OC(=O)C23CCC(C)(C(=O)O2)C3(C)C)c2c(ccc3c(=O)cc(-c4ccccc4)oc23)OC1(C)C (some centres not stated) |  | 1.68 µM | > 42.5 µM |  | No suppression |  | 25.3
CC1(C)Oc2ccc3c(=O)cc(-c4ccccc4)oc3c2[C@@H](OC(=O)C23CCC(C)(C(=O)O2)C3(C)C)[C@H]1OC(=O)C12CCC(C)(C(=O)O1)C2(C)C (some centres not stated) | 0.17 µM | 0.12 µM | > 35.8 µM | 12.2 µM |  | 71 | > 277
Cc1cc(=O)c2ccc3c(c2o1)[C@@H](OC(=O)C12CCC(C)(C(=O)O1)C2(C)C)[C@@H](OC(=O)C12CCC(C)(C(=O)O1)C2(C)C)C(C)(C)O3 (some centres not stated) | 0.19 µM | 0.0031 µM | 27.3 µM | 11.8 µM |  | 8600 | 62.5
Cc1coc2c3c(ccc2c1=O)OC(C)(C)[C@H](OC(=O)C12CCC(C)(C(=O)O1)C2(C)C)[C@@H]3OC(=O)C12CCC(C)(C(=O)O1)C2(C)C (some centres not stated) | 1.28 µM | 0.00099 µM | 14.7 µM | 3.14 µM |  |  | 
CC1(C)Oc2ccc3c(=O)c(-c4ccccc4)coc3c2[C@@H](OC(=O)C23CCC(C)(C(=O)O2)C3(C)C)[C@H]1OC(=O)C12CCC(C)(C(=O)O1)C2(C)C (some centres not stated) |  | 1.54 µM | > 35.8 µM |  | No suppression |  | 23.3
CCOCc1cc(=O)c2ccc3c(c2o1)[C@@H](OC(=O)C12CCC(C)(C(=O)O1)C2(C)C)[C@@H](OC(=O)C12CCC(C)(C(=O)O1)C2(C)C)C(C)(C)O3 (some centres not stated) | 0.37 µM | 0.1 µM | 15.1 µM | > 12.5 µM |  | 151 | > 34
CCOCc1cc(=O)c2ccc3c(c2o1)[C@@H](OC(=O)C12CCC(C)(C(=O)O1)C2(C)C)[C@@H](OC(=O)C(C)C)C(C)(C)O3 (some centres not stated) | 1.09 µM | 0.62 µM | > 43.9 µM | > 17.5 µM |  |  | 
Cc1cc(=O)c2ccc3c(c2o1)[C@@H](OC(=O)C12CCC(C)(C(=O)O1)C2(C)C)[C@@H](OC(=O)CC(C)C)C(C)(C)O3 (some centres not stated) | 0.59 µM | 0.0057 µM | > 32.2 µM | 13 µM |  |  | 
CCCc1cc(=O)c2ccc3c(c2o1)[C@@H](OC(=O)C12CCC(C)(C(=O)O1)C2(C)C)[C@@H](OC(=O)C12CCC(C)(C(=O)O1)C2(C)C)C(C)(C)O3 (some centres not stated) | 0.14 µM | 0.02 µM | > 37.6 µM | 37.6 µM |  |  | 
CCc1cc(=O)c2ccc3c(c2o1)[C@@H](OC(=O)C12CCC(C)(C(=O)O1)C2(C)C)[C@@H](OC(=O)C12CCC(C)(C(=O)O1)C2(C)C)C(C)(C)O3 (some centres not stated) | 0.06 µM | 0.00032 µM | 37.2 µM | 43.1 µM |  |  | 
Cc1cn([C@H]2C[C@H](N=[N+]=[N-])[C@@H](CO)O2)c(=O)[nH]c1=O [ZIDOVUDINE] | 0.1 µM | 0.04 µM | 1870 µM | > 37.5 µM |  |  | 

Further lines, with some results ahead:

EC50 [1] | EC50 [2] | IC50 [4] | IC50 [5] | EC50 [6] | Compound | TI [3] | selectivity ratio [3]
12.1 µM | 0.04 µM | > 16.1 µM | > 16.1 µM |  | CC1(C)Oc2ccc3ccc(=O)oc3c2[C@@H](OC(=O)C23CCC(C)(C(=O)O2)C3(C)C)[C@H]1OC(=O)C12CCC(C)(C(=O)O1)C2(C)C (some centres not stated) |  | 
7.36 µM | 1.62 µM | 35.4 µM | > 14.2 µM |  | CCc1cc(=O)c2cc(C(C)(C)C)c3c(c2o1)[C@@H](OC(=O)C12CCC(C)(C(=O)O1)C2(C)C)[C@@H](OC(=O)C12CCC(C)(C(=O)O1)C2(C)C)C(C)(C)O3 (some centres not stated) |  | 
4.46 µM | 2.24 µM | > 44.6 µM | 6.25 µM |  | CC(=O)O[C@@H]1[C@H](OC(=O)C23CCC(C)(C(=O)O2)C3(C)C)c2c(ccc3c(=O)cc(-c4ccccc4)oc23)OC1(C)C (some centres not stated) |  | 
0.31 µM | 0.007 µM | 11.3 µM | 4.72 µM |  | Cc1oc2c3c(ccc2c(=O)c1C)OC(C)(C)[C@H](OC(=O)C12CCC(C)(C(=O)O1)C2(C)C)[C@@H]3OC(=O)C12CCC(C)(C(=O)O1)C2(C)C (some centres not stated) |  | 
0.28 µM | 0.25 µM | > 46.3 µM | > 18.5 µM |  | CCc1cc(=O)c2ccc3c(c2o1)[C@@H](OC(=O)C12CCC(C)(C(=O)O1)C2(C)C)[C@@H](OC(=O)C(C)C)C(C)(C)O3 (some centres not stated) | 182 and > 66.7 | 
 | 0.0013 µM | 14.2 µM |  | No suppression | CC1(C)Oc2ccc3c(=O)ccoc3c2[C@@H](OC(=O)C23CCC(C)(C(=O)O2)C3(C)C)[C@H]1OC(=O)C12CCC(C)(C(=O)O1)C2(C)C (some centres not stated) |  | 11100
9.43 µM | 0.0059 µM | > 39.3 µM | > 15.7 µM |  | Cc1cc(=O)oc2c3c(ccc12)OC(C)(C)[C@H](OC(=O)C12CCC(C)(C(=O)O1)C2(C)C)[C@@H]3OC(=O)C12CCC(C)(C(=O)O1)C2(C)C (some centres not stated) |  | 
